Results on three molecules are retold here after paper PMC10774712 (RSC Advances, 2024).

Data set [1] concerns HOP-92. As to the kind of experiment: NCI 60 SRB assay. The data set is classed as cell-based. Particulars: Homo sapiens, HOP-92, read-out: growth inhibition.
Data set [2] deals with NCI 60 cancer cell lines. Kind of data set: NCI 60 cell panel anti-proliferative assay. The data set is classed as cell-based, human. Conditions: 10 μM single dose.
Data set [3] has as its system male Wistar rats. As to the kind of experiment: Toxicological study / calculation of LD50. The data set is classed as in vivo, rat. In a few lines: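 Adult male Wistar rats, 200 ± 20 g, acclimatised 7 days at 22 ± 3 °C under a natural light cycle and fasted 18 h before dosing. Single dose of test compound in 0.5 mL DMSO. Five dose levels given to groups of five rats.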

Data set [4] concerns MDA-MB-468 cells. Kind of data set: Annexin-V-FITC/PI apoptosis assay. The format is cell-based. A digest of the protocol:
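MDA-MB-468 cells seeded at 4 × 10⁶ per T75 flask and exposed to test compound for 24 and 48 h, with a DMSO control. Cells trypsinised; 0.5 × 10⁶ cells washed twice in PBS and stained with 5 μl annexin V-FITC plus 5 μl PI in 1× binding buffer, 15 min, room temperature, dark. Read by flow cytometry; early, late and total apoptotic fractions scored.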

Data set [5] has as its system P-glycoprotein. As to the kind of experiment: Quantitative real time PCR for P-glycoprotein. Conditions: MDA-MB-468/ADR cells, 72 h, in comparison to the control (1). The format is cell-based. A digest of the protocol:
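P-gp gene expression measured by real-time RT-PCR in 1 × 10⁵ MDA-MB-468 cells. Cells exposed to test compound at 0.125, 0.250, 0.500 and 1.000 μM for 72 h. Expression reported as fold change relative to untreated control, set at 1.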

For data set [6], the system named is MDA-MB-468 cells. Kind of data set: Cell cycle analysis. The data set is classed as cell-based. Particulars: for cell cycle arrest (in words): MDA-MB-468. In a few lines: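 Cells plated at 4 × 10⁶ per T75 flask and treated with test compound for 24 and 48 h. Harvested by trypsinisation, washed in PBS and fixed in ice-cold absolute alcohol. DNA stained with a commercial cell-cycle DNA reagent kit per the maker's instructions. Phase distribution determined by flow cytometry.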

For data set [7], the target named is EGFR tyrosine kinase (Homo sapiens, UniProt P00533). As to the kind of experiment: In vitro EGFR tyrosine kinase activity. The data set is classed as biochemical. Conditions: read-out: EGFR ± SD IC50.
The test system of data set [8] is DOX/MDA-MB-468 cells. Kind of data set: MTT cytotoxicity in drug-resistant DOX/MDA-MB-468 cell line. The data set is classed as cell-based. Conditions: read-out: IC50 DOX/MDA-MB-468, drug-resistant DOX/MDA-MB-468 cells.

Entries after “also recorded” stand apart in the source; their conditions may differ.

`CSc1nc(-c2ccc(Cl)cc2)c2c(NC(=O)c3ccccc3)nnc-2[nH]1` [Compound 6, N-(4-(4-Chlorophenyl)-6-(methylthio)-7H-pyrazolo[3,4-d]pyrimidin-3-yl)benzamide]: the inhibition at 10 µM in data set [1] was more than 100%. The “antiproliferative activity (in words)” value in data set [2] (most of the cancer cell lines) was “poor antiproliferative activity”.

As for “Ethyl 1-(3-benzamido-4-(4-chlorophenyl)-7H-pyrazolo[3,4-d]pyrimidin-6-yl)-5-(2,4-dichlorophenyl)-3-oxo-2,3-dihydro-1H-pyrazole-4-carboxylate [Compound 16]”, the time to death in data set [3] (1000 mg kg^−1) is on record as not above 7 days. The toxic signs result in data set [3] (1000 mg kg^−1, after intraperitoneal injection) was “abdominal muscle contractions and ataxia signs”. The “effect on the animals” value in data set [3] (doses 55, 90 and 100 mg kg^−1) is “does not produce any significant effect”. For the same molecule, the “apoptosis induction (in words)” value in data set [4] (MDA-MB-468) is given as “increased the percentage of apoptotic cells in a time-dependent manner”. Moreover, the late cellular apoptosis in data set [4] (MDA-MB-468, IC50 of compound, DMSO control 0.27%) is 54.61%. The early/primary apoptosis in data set [4] (MDA-MB-468, IC50 of compound, DMSO control 0.39%, lower right quadrant) was found to be 18.08%. This molecule also displayed a total apoptosis in data set [4] (MDA-MB-468, IC50 of compound, DMSO control 2.09%) of 46.59%. Moreover, the late apoptosis in data set [4] (MDA-MB-468, IC50 of compound, control 0.25%, upper right quadrant) is listed as 31.47%. For the same molecule, the “MDA-MB-468 P-glycoprotein fold change” value in data set [5] is 0.449 fold. Also, the “cell cycle arrest (in words)” value was “cell cycle arrest at the S phase; also recorded: G1 and S phases arrest pattern” in data set [6]; “induce cell cycle arrest with concurrent increase in G1 and S population” in data set [6] (listed as 16a). Besides, in data set [6] (MDA-MB-468, compound at its IC50, control 22.98%), the “cells in S phase (%DIP S)” value is recorded as 28.16%. Also, the “cells in G1 phase (%DIP G1)” value in data set [6] (MDA-MB-468, compound at its IC50, control 52.76%) is given as 57.41%. The IC50 amounted to 34 ± 2 nM in data set [7] and 844 nM in data set [8].

Regarding “N-(4-(4-Chlorophenyl)-6-(4-cyano-5-(2,4-dichlorophenyl)-3-oxo-2,3-dihydro-1H-pyrazol-1-yl)-7H-pyrazolo[3,4-d]pyrimidin-3-yl)benzamide [Compound 15]”, in data set [5], the “MDA-MB-468 P-glycoprotein fold change” value was determined as 0.301 fold. The cell growth inhibition result in data set [2] (some melanoma, ovarian, renal and breast cancer cell lines) is “above 100%”. In addition, the IC50 in data set [7] is 135 ± 6 nM; in data set [8], 267 nM.
